In test [1] the target is T1, Adenosine receptor A2b (Homo sapiens, UniProt P29275).
T1 sequence (P29275 whole entry): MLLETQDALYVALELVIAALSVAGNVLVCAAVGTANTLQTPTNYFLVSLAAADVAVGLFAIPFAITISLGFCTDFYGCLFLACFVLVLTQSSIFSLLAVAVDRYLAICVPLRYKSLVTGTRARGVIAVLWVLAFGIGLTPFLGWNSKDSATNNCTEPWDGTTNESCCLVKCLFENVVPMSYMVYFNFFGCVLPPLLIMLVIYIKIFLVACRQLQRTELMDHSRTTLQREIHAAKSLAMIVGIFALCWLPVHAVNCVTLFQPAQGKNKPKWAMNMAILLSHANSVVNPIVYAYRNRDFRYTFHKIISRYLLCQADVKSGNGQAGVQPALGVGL
Kind of test: Displacement of [3H]DPCPX from human adenosine A2b receptor expressed in HEK293 cells after 30 mins. Type of test: cell-based. Background: Displacement assays read how much labelled ligand stays bound in the presence of the test substance.

In another test the target is T2, Adenosine receptor A1 (Homo sapiens, UniProt P30542).
T2 sequence (P30542 whole entry): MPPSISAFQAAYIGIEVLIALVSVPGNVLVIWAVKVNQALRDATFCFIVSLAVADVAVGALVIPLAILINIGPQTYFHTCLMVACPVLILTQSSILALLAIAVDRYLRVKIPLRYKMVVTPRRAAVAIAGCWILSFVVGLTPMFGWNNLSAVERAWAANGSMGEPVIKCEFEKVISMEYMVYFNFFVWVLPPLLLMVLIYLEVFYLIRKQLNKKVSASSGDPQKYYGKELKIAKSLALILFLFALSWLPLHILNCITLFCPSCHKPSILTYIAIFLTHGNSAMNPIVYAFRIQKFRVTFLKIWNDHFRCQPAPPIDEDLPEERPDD
Briefly: Displacement of [3H]DPCPX from human adenosine A1 receptor expressed in CHO-A1 cells after 60 mins. Type of test: cell-based. The method in brief: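 Competition binding on membranes from CHO cells expressing human A1 receptor, labelled with 2 nM [3H]DPCPX. Non-specific binding defined with (R)-PIA. Incubation at 25 °C for 60 min, then filtration and beta scintillation counting. Result given as Ki (nM) or % inhibition at the single test concentration. Means of four separate assays, each in triplicate.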

Test [2] addresses T3, Adenosine receptor A2a (Homo sapiens, UniProt P29274). Briefly: Displacement of [3H]ZM241385 from human adenosine A2a receptor expressed in HeLa cells at 10 uM after 30 mins. Type of test: cell-based. The method in brief:
(§1)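 [3H]ZM241385 specific binding in HeLa cells expressing human A2A receptor. Incubation at 25 °C for 30 min, followed by filtration and beta scintillation counting. Output is Ki (nM) or % inhibition at the single test concentration. Values are means of four separate assays, each performed in triplicate.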

For test [3], the target named is T4, Adenosine receptor A3 (Homo sapiens) (UniProt P0DMS8).
T4 sequence (whole entry): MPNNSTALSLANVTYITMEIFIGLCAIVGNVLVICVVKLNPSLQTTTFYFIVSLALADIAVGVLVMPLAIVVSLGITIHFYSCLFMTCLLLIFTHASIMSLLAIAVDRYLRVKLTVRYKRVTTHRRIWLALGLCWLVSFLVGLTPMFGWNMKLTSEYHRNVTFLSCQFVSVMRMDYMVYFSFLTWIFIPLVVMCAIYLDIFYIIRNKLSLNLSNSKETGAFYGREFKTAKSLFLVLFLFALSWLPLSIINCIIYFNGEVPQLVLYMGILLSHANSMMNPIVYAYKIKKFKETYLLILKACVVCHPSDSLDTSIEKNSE
Briefly: Displacement of [3H]NECA from human adenosine A3 receptor expressed in HeLa cells at 10 uM after 180 mins. Type of test: cell-based. The method in brief: (§2)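 HeLa cells expressing human A3 receptor, with displacement of [3H]NECA. Incubated at 25 °C for 180 min, then filtered and counted by beta scintillation. Ki (nM) or percentage inhibition at the single test concentration. Means of four assays, each in triplicate.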

Test [4] has as its target T5, Adenosine receptor A2b (Homo sapiens) (UniProt P29275).
T5 sequence (whole entry): T1 sequence (P29275 whole entry)
Briefly: Displacement of [3H]DPCPX from human adenosine A2b receptor expressed in HEK293 cells at 10 uM after 30 mins. Type of test: cell-based. The method in brief: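 Human A2B receptor expressed in HEK-293 cells, with displacement of [3H]DPCPX. Incubated at 25 °C for 30 min, then filtered and counted by beta scintillation. Reported as Ki (nM) or percentage inhibition at the single test concentration. Means of four independent assays, each run in triplicate.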

In test [5] the target is T6, Adenosine receptor A3 (Homo sapiens, UniProt P0DMS8).
T6 sequence (P0DMS8 whole entry): T4 sequence (whole entry)
Kind of test: Displacement of [3H]NECA from human adenosine A3 receptor expressed in HeLa cells after 180 mins. It is filed as cell-based. The method in brief:
as §2

Test [6] concerns the target T7, Adenosine receptor A3 (Bos taurus, UniProt Q0VC81).
T7 sequence (Q0VC81 whole entry): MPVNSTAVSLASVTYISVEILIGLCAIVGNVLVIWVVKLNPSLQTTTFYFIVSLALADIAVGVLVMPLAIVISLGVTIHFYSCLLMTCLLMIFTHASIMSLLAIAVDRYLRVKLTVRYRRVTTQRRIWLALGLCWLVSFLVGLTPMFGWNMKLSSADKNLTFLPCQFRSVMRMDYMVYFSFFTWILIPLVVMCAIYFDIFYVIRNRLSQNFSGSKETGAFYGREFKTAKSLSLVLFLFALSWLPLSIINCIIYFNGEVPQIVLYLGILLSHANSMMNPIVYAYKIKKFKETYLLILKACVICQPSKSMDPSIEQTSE
Kind of test: Binding affinity to bovine adenosine A3 receptor.

Test [7] can be described thus: Binding affinity to human adenosine A2 receptor.
The target in test [8] is T3, Adenosine receptor A2a. Kind of test: Displacement of [3H]ZM241385 from human adenosine A2a receptor expressed in HeLa cells after 30 mins. Type of test: cell-based. In outline: as §1
For test [9], the species on record is Homo sapiens. Kind of test: Selectivity ratio of Ki for human adenosine A2b receptor to Ki for human A1 receptor.
The species entered for test [10] is Homo sapiens. Briefly: Selectivity ratio of Ki for human adenosine A2a receptor to Ki for human A1 receptor.
In test [11] the target is cGMP-specific 3',5'-cyclic phosphodiesterase (Homo sapiens) (UniProt O76074). Briefly: Inhibition of human platelets PDE5 at 2 uM. The method in brief:
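PDE5 came from human platelet lysate (10⁹ platelets): the supernatant was fractionated on a Mono-Q ion-exchange column. Activity was measured with a two-step cyclic nucleotide phosphodiesterase procedure. Compounds were tested at a single concentration and the result given as % inhibition.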

Test [12] deals with T8, Adenosine receptor A1 (Bos taurus) (UniProt P28190).
T8 sequence (whole entry): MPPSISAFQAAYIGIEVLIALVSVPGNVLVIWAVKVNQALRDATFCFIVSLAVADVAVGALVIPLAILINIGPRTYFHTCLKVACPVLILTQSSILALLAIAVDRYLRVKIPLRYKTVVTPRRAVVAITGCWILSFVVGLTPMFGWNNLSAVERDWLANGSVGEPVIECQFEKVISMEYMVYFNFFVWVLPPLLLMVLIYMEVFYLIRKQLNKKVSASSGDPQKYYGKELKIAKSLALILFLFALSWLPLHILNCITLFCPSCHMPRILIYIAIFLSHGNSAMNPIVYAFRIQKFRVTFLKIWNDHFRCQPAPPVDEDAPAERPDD
Kind of test: Binding affinity to bovine adenosine A1 receptor at 34 uM.

For a further test, the species on record is Bos taurus. Kind of test: Binding affinity to bovine adenosine A2a receptor at 34 uM.
Test [13] can be described thus: Binding affinity to bovine adenosine A2a receptor. On the set-up: species or system Bos taurus.
Test [14] deals with T1, Adenosine receptor A2b. Briefly: Binding affinity to human adenosine A2b receptor. In outline: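 Competition binding on human A2B receptors expressed in HEK-293 cells, displacing [3H]DPCPX. Bound radioactivity was separated by filtration and counted by beta scintillation. Values are means of four separate assays, each run in triplicate.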

Calls of active or inactive are those of the source. No cut-off for these calls is given here. A value given as a limit tells only on which side of the number the result lay.

T3 sequence (P29274 whole entry): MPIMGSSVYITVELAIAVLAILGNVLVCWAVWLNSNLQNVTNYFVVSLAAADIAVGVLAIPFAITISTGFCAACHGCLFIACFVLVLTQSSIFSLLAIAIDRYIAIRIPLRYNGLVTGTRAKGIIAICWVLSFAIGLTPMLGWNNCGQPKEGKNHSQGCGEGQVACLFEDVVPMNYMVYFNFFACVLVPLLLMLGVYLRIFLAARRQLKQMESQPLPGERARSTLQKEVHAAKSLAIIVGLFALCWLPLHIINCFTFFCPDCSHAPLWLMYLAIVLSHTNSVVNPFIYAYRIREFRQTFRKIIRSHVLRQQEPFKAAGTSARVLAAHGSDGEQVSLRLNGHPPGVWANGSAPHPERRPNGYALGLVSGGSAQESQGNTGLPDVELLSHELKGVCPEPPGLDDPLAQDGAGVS

Take `Cc1nn(Cc2ccccc2)c(=O)c2ncn3nc(-c4ccccc4)cc3c12`: the Ki at Adenosine receptor A2b [1] came out at 7560 nM; at Adenosine receptor A1, 104 nM. The inhibition (at Adenosine receptor A2a [2]; in [3]) was below 50% throughout.

As to `Cc1nn(C(C)c2ccccc2)c(=O)c2nc(C)n3nc(-c4ccccc4)cc3c12` (configuration not stated), the inhibition (in [4]; on Adenosine receptor A2a [2]) was below 50% throughout. The Ki was found to be 4730 nM on Adenosine receptor A3 [5] and 3080 nM on Adenosine receptor A1.

For the compound `O=C(Cc1cccc2ccccc12)Nc1nc2nn(CCCc3ccccc3)cc2c2nc(-c3ccco3)nn12`, the Ki at Adenosine receptor A3 [6] was 300 nM; in test [7] it was 800 nM.

`Cc1nn(Cc2ccccc2)c(=O)c2ncn3nc(-c4ccsc4)cc3c12`: the figures for the Ki at Adenosine receptor A2a [8], at Adenosine receptor A2b [1] and at Adenosine receptor A1 were 7360 nM, 4650 nM and 85.3 nM, respectively. Moreover, the fold change (FC) in the test filed under Homo sapiens [9] amounted to 56; in the test filed under Homo sapiens [10], 90. Moreover, the inhibition in [3] is below 50%.

Turning to `O=c1c2ncn3nc(-c4ccccc4)cc3c2c(-c2ccncc2)nn1Cc1ccccc1`, the values for the Ki on Adenosine receptor A2a [8] and at Adenosine receptor A1 were 67.9 nM and 10.2 nM, respectively. Further, the inhibition result in [4] and in test [3] was “inactive” in each case. Besides, in the test filed under Homo sapiens [10], the Ratio Ki came out at 7.

As for `Cc1nc2c(=O)n(Cc3ccccc3)nc(-c3cccnc3)c2c2cc(-c3ccccc3)nn12`, the Ki at Adenosine receptor A2a [8] was determined as 2110 nM; on Adenosine receptor A1, 47.4 nM. Further, the inhibition result in [4] and in [3] was “inactive” in each case. In test [11], the inhibition is 29.7%.

Take `Cc1nc2c(=O)n(Cc3ccccc3)nc(-c3ccncc3)c2c2cc(-c3ccccc3)nn12`: the Ki turned out to be 501 nM on Adenosine receptor A2a [8] and 43.6 nM at Adenosine receptor A1. Further, the inhibition entry in [4] and in [3] was “inactive” in each case. Further, the inhibition in test [11] stood at 5.7%.

In the case of `COc1ccc(-c2nc3c(O)nc4ccccc4n3n2)cc1`, the inhibition in test [12] was found to be 0%; in the test listed under Bos taurus it was 8.7%.

On to `O=c1c2ncn3nc(-c4ccccc4)cc3c2c(-c2cccnc2)nn1Cc1ccccc1`, for which the inhibition constant (Ki) on Adenosine receptor A2a [8] stood at 805 nM; on Adenosine receptor A1 it was 11.4 nM. Besides, the inhibition entry in test [4] and in test [3] was “inactive” in each case. For the same compound, the Ratio Ki in the test listed under Homo sapiens [10] was 71.

In the case of `O=c1c(-c2ccccc2)nnc2n(-c3ccccc3)c3ccccc3n12`, the values for the Ki (on Adenosine receptor A3 [6]; in test [13]) were above 1000 nM and above 10000 nM, respectively.

Regarding `COc1ccc(CCCn2ncc3c2nc(N)n2nc(-c4ccco4)nc32)cc1`, the Ki at Adenosine receptor A2b [14] and at Adenosine receptor A3 [6] was above 10000 nM in each case.

Take `CCc1nc2c(=O)n(Cc3ccccc3)nc(-c3cccnc3)c2c2cc(-c3ccccc3)nn12`: the inhibition entry in test [4] and in test [3] was “inactive” throughout. For the same compound, the affinity at Adenosine receptor A1 corresponds to a Ki of 180 nM. Besides, the inhibition on Adenosine receptor A2a [2] is below 50%; in test [11], 32.8%.

The term Ki denotes a measure of affinity in units of concentration, obtained from inhibition or displacement. A low value points to tighter binding. Broadly, the inhibition is the percentage by which the read-out fell short of the control.

For the origin of these results see ChEMBL document CHEMBL1275345, “Pyrazolo[1',5':1,6]pyrimido[4,5-d]pyridazin-4(3H)-ones as selective human A(1) adenosine receptor ligands” (Bioorg Med Chem, 2010).
